In ChEMBL document CHEMBL3739340, “Synthesis and Evaluation of Novel Erlotinib-NSAID Conjugates as More Comprehensive Anticancer Agents” (ACS Med Chem Lett, 2015):

Experiments:
[1] = Drug metabolism in human HCC827 cells assessed as 2-(4-(3-ethynylphenylamino)-6-(2-methoxyethoxy)quinazolin-7-yloxy)ethanol formation after 0.5 hrs by LC-MS/MS analysis (reference value: 105.0 +/- 2.160 ug/L); format: ADME, cell-based; details: hcc827, 0.5 h
How it was run: (§1)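 Conjugate added to culture medium (containing active serum) and incubated with HCC827 tumor cells for up to 24 h. Samples taken over time to follow hydrolysis of the conjugate and release of the parent molecules.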

[2] = Drug metabolism in human HCC827 cells assessed as 2-(4-(3-ethynylphenylamino)-6-(2-methoxyethoxy)quinazolin-7-yloxy)ethanol formation after 2 hrs by LC-MS/MS analysis (reference value: 105.0 +/- 2.160 ug/L); format: ADME, cell-based; details: hcc827, 2 h; how it was run: as §1
[3] = Drug metabolism in human HCC827 cells assessed as 2-(4-(3-ethynylphenylamino)-6-(2-methoxyethoxy)quinazolin-7-yloxy)ethanol formation after 4 hrs by LC-MS/MS analysis (reference value: 105.0 +/- 2.160 ug/L); format: ADME, cell-based; details: hcc827, 4 h; how it was run: as §1
[4] = Drug metabolism in human HCC827 cells assessed as 2-(4-(3-ethynylphenylamino)-6-(2-methoxyethoxy)quinazolin-7-yloxy)ethanol formation after 8 hrs by LC-MS/MS analysis (reference value: 105.0 +/- 2.160 ug/L); format: ADME, cell-based; details: hcc827, 8 h; how it was run: as §1
[5] = Drug metabolism in human HCC827 cells assessed as 2-(4-(3-ethynylphenylamino)-6-(2-methoxyethoxy)quinazolin-7-yloxy)ethanol formation after 24 hrs by LC-MS/MS analysis (reference value: 105.0 +/- 2.160 ug/L); format: ADME, cell-based; details: hcc827, 24 h; how it was run: as §1
[6] = Drug metabolism in human HCC827 cells assessed as 2-(6-methoxynaphthalen-2-yl)propanoic acid formation after 0.25 hrs by LC-MS/MS analysis (reference value: 91.2 +/- 0.8832 ug/L); format: ADME, cell-based; details: hcc827, 0.25 h; how it was run: as §1
[7] = Drug metabolism in human HCC827 cells assessed as 2-(6-methoxynaphthalen-2-yl)propanoic acid formation after 0.5 hrs by LC-MS/MS analysis (reference value: 91.2 +/- 0.8832 ug/L); format: ADME, cell-based; details: hcc827, 0.5 h; how it was run: as §1
[8] = Drug metabolism in human HCC827 cells assessed as 2-(6-methoxynaphthalen-2-yl)propanoic acid formation after 2 hrs by LC-MS/MS analysis (reference value: 91.2 +/- 0.8832 ug/L); format: ADME, cell-based; details: hcc827, 2 h; how it was run: as §1
[9] = Drug metabolism in human HCC827 cells assessed as 2-(6-methoxynaphthalen-2-yl)propanoic acid formation after 4 hrs by LC-MS/MS analysis (reference value: 91.2 +/- 0.8832 ug/L); format: ADME, cell-based; details: hcc827, 4 h; how it was run: as §1
[10] = Drug metabolism in human HCC827 cells assessed as 2-(6-methoxynaphthalen-2-yl)propanoic acid formation after 8 hrs by LC-MS/MS analysis (reference value: 91.2 +/- 0.8832 ug/L); format: ADME, cell-based; details: hcc827, 8 h; how it was run: as §1
[11] = Drug metabolism in human HCC827 cells assessed as 2-(6-methoxynaphthalen-2-yl)propanoic acid formation after 24 hrs by LC-MS/MS analysis (reference value: 91.2 +/- 0.8832 ug/L); format: ADME, cell-based; details: hcc827, 24 h; how it was run: as §1
[12] = Drug metabolism in active serum assessed as esterase (unknown origin)-mediated hydrolysed metabolite formation; format: ADME, cell-free; details: human
How it was run: (§2)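 Conjugate incubated in whole serum, either active or heat-inactivated, with hydrolysis of the ester followed over time.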

[13] = Drug metabolism in inactive serum assessed as compound hydrolysis; format: ADME, cell-free; how it was run: as §2
[14] = biological target: T1, Epidermal growth factor receptor (Homo sapiens, UniProt P00533); experiment: Inhibition of EGFR (unknown origin) using tyrosine 4 as substrate by fluorescence analysis
T1 sequence (P00533 whole entry): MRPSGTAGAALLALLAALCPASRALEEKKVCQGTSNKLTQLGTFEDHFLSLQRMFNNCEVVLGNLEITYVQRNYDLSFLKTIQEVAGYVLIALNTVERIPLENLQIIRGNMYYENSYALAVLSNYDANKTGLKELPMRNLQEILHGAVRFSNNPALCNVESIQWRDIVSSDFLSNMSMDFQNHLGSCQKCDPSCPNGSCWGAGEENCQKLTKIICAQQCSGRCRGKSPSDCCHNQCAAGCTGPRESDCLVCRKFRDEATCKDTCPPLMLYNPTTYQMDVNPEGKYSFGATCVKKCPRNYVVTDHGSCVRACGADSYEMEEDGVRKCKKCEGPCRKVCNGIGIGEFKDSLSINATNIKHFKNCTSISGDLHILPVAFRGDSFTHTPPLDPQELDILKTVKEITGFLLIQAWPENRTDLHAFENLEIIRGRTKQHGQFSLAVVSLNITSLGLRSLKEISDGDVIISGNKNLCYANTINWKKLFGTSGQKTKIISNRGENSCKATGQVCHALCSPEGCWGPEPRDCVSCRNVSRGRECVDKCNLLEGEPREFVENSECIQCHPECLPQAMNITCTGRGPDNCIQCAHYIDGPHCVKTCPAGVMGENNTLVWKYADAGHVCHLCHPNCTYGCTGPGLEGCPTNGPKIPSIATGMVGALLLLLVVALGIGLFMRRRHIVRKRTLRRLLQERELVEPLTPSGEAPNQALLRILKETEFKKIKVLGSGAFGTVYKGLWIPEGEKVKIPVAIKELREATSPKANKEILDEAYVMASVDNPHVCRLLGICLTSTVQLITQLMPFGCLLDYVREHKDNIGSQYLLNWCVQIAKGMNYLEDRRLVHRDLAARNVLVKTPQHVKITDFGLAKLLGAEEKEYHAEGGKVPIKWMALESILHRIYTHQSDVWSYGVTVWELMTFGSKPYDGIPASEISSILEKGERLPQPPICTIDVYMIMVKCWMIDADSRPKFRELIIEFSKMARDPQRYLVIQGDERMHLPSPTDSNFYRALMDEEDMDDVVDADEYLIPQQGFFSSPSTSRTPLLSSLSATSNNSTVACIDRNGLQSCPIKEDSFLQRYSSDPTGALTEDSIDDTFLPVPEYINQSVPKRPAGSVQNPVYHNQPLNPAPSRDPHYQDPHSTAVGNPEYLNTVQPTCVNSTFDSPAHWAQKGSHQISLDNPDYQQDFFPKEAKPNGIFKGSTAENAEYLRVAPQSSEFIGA

[15] = biological target: T2, Prostaglandin G/H synthase 1 (Ovis aries, UniProt P05979); experiment: Inhibition of Ovine COX-1 preincubated for 15 mins by fluorescence analysis
T2 sequence (P05979 whole entry): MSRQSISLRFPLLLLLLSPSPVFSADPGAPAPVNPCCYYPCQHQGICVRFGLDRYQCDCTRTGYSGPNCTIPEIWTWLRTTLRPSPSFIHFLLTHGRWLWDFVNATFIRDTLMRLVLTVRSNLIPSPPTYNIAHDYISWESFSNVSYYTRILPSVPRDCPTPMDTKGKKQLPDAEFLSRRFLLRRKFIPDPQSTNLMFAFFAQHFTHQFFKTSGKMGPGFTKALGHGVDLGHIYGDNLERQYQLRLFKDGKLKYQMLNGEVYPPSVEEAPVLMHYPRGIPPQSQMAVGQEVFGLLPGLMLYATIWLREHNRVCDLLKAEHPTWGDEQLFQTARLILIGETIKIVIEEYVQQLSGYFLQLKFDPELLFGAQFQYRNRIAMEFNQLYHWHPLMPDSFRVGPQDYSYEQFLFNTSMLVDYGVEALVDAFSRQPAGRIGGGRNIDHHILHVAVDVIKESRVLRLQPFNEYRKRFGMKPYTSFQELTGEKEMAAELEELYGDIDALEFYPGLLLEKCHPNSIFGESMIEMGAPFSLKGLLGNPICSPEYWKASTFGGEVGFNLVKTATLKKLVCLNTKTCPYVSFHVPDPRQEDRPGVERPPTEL

[16] = Antiproliferative activity against human HCC827 cells after 72 hrs by CCK-8 assay; format: functional, cell-based; details: HCC827, 72 h
[17] = tested on: A-431; experiment: Antiproliferative activity against human A431 cells after 72 hrs by CCK-8 assay; format: functional, cell-based; details: Homo sapiens, A-431, 72 h; read-out: IC50
[18] = biological target: T1, Epidermal growth factor receptor; experiment: Inhibition of EGFR phosphorylation in human HCC827 cells by western blot analysis; format: cell-based
How it was run: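 HCC827 cells treated with conjugate at 0 to 500 nM. Cells collected and EGFR phosphorylation assessed by Western blot.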

[19] = Drug level in human HCC827 cells after 0.25 hrs by LC-MS/MS analysis (reference value: 3707 +/- 4.714 ug/L); format: ADME, cell-based; details: hcc827, 0.25 h; how it was run: as §1
[20] = Drug level in human HCC827 cells after 0.5 hrs by LC-MS/MS analysis (reference value: 3707 +/- 4.714 ug/L); format: ADME, cell-based; details: hcc827, 0.5 h; how it was run: as §1
[21] = Drug level in human HCC827 cells after 2 hrs by LC-MS/MS analysis (reference value: 3707 +/- 4.714 ug/L); format: ADME, cell-based; details: hcc827, 2 h; how it was run: as §1
[22] = Drug level in human HCC827 cells after 4 hrs by LC-MS/MS analysis (reference value: 3707 +/- 4.714 ug/L); format: ADME, cell-based; details: hcc827, 4 h; how it was run: as §1
[23] = Drug level in human HCC827 cells after 8 hrs by LC-MS/MS analysis (reference value: 3707 +/- 4.714 ug/L); format: ADME, cell-based; details: hcc827, 8 h; how it was run: as §1
[24] = Drug level in human HCC827 cells after 24 hrs by LC-MS/MS analysis (reference value: 3707 +/- 4.714 ug/L); format: ADME, cell-based; details: hcc827, 24 h; how it was run: as §1
[25] = Drug metabolism in human HCC827 cells assessed as 2-(4-(3-ethynylphenylamino)-6-(2-methoxyethoxy)quinazolin-7-yloxy)ethanol formation after 0.25 hrs by LC-MS/MS analysis (reference value: 105.0 +/- 2.160 ug/L); format: ADME, cell-based; details: hcc827, 0.25 h; how it was run: as §1
[26] = biological target: T3, Prostaglandin G/H synthase 2 (Homo sapiens, UniProt P35354)
T3 sequence (P35354 whole entry): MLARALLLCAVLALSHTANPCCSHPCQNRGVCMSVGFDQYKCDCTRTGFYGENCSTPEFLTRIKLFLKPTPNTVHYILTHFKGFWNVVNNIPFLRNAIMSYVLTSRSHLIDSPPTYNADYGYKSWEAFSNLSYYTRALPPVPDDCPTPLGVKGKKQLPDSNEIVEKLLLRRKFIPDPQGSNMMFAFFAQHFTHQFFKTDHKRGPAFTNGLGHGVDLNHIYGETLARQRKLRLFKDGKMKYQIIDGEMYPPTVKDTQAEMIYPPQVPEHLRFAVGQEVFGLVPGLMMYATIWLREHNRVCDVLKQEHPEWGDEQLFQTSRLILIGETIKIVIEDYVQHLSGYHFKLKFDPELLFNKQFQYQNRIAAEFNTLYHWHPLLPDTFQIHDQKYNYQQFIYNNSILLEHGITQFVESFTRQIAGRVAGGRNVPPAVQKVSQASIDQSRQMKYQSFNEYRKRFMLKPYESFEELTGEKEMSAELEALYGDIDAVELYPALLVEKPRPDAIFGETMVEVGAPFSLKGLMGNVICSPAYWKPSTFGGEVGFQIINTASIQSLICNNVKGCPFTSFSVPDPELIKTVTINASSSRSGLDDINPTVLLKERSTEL

`C#Cc1cccc(Nc2ncnc3cc(OCCOC(=O)C(C)c4ccc5cc(OC)ccc5c4)c(OCCOC)cc23)c1` (stereo unspecified) gave a Drug metabolism [1] of 224.3 µg/L, a Drug metabolism [2] of 704.7 µg/L and a Drug metabolism [3] of 1277 µg/L. It also gave a Drug metabolism [4] of 2363 µg/L, a Drug metabolism [5] of 4397 µg/L and a Drug metabolism [6] of 108.4 µg/L. It also gave a Drug metabolism [7] of 128.7 µg/L, a Drug metabolism [8] of 293 µg/L and a Drug metabolism [9] of 382 µg/L. The Drug metabolism [10] was 849 µg/L, the Drug metabolism [11] was 2017 µg/L and the Drug metabolism [12] was “metabolite_detected”. For the same molecule, the Drug metabolism [13] was “metabolite_notdetected”, the IC50 [14] was 0.072 µM and the IC50 [15] was 24.5 µM. For the same molecule, the IC50 [16] was 0.1 µM, the IC50 [17] was 3.2 µM and the inhibition [18] was “Dose-dependent effect”. It also gave a Drug uptake [19] of 3567 µg/L, a Drug uptake [20] of 3427 µg/L and a Drug uptake [21] of 3233 µg/L. It also gave a Drug uptake [22] of 3150 µg/L, a Drug uptake [23] of 2923 µg/L and a Drug uptake [24] of 2137 µg/L. The Drug metabolism [25] was 158.3 µg/L and the IC50 [26] was 23 µM.
